ChEMBL document CHEMBL1154413, “In vitro activities of different inhibitors of bacterial transcription against Staphylococcus epidermidis biofilm” (Antimicrob Agents Chemother, 2007)
Converted amounts (≈) assume the structure as drawn. The source made the active and inactive calls. The rule behind the calls is not given here.

Assays:
[1] = tested on: Staphylococcus epidermidis; assay: Inhibition of Staphylococcus epidermidis biofilm formation assessed as reduction of >2 log 10 bacterial count in biofilm after 24 hrs; type: functional, organism-based
In short: (§1)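 S. epidermidis RP62A biofilms grown 24 h at 37°C from 10^7 CFU/ml in MHB in polystyrene microtiter wells, rinsed, then exposed 24 h at 37°C without shaking to compound in MHB (1× to 16× MIC). Washed, lysed with DMSO, bacterial ATP read by luciferase/luciferin bioluminescence, converted to log10 CFU/well via calibration against plate counts; reduction versus unchallenged biofilm. Triplicate.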

[2] = tested on: Staphylococcus epidermidis; assay: Inhibition of Staphylococcus epidermidis biofilm formation assessed as log 10 reduction of bacterial count in biofilm at 4 times MIC per well after 24 hrs; type: functional; in short: as §1
[3] = tested on: Staphylococcus epidermidis; assay: Antimicrobial activity against Staphylococcus epidermidis; type: functional
In short: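 S. epidermidis RP62A; broth microdilution per CLSI in Mueller-Hinton broth, inoculum 5 × 10^5 CFU/ml, 37°C for 24 h before reading. Triplicate.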

[4] = Inhibition of Staphylococcus epidermidis RNA polymerase mediated transcription
In short: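 Transcription measured on toluene-permeabilized S. epidermidis cells, endogenous DNA as template; [5-3H]UTP incorporation read out, concentration giving 50% inhibition calculated. Triplicate.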

[5] = tested on: Staphylococcus epidermidis; assay: Ratio of MBC for Staphylococcus epidermidis to MIC for Staphylococcus epidermidis; type: functional
In short: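 MBC obtained by extending the CLSI MIC assay (MHB, 5 × 10^5 CFU/ml, 37°C, 24 h): well portions serially diluted, spotted on MHB agar, incubated 37°C, read at 24 h as lowest concentration giving 0.1% survival. Triplicate.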

[6] = tested on: Staphylococcus epidermidis; assay: Inhibition of Staphylococcus epidermidis biofilm formation assessed as log 10 reduction of bacterial count in biofilm at 0.025 ug/ml per well after 24 hrs; type: functional; in short: as §1

| Compound | Activity [1] | Activity [2] | MBC [3] | MIC [3] | IC50 [4] | Ratio [5] | Activity [6] |
| --- | --- | --- | --- | --- | --- | --- | --- |
| C=CCN1C(=O)/C(=C/c2ccc(-c3cccc(C(=O)O)c3)o2)SC1=S | inactive | 1.8 | 25 µg/mL (≈ 67.3 µM) | 12.5 µg/mL (≈ 33.7 µM) | 2.5 µg/mL (≈ 6.73 µM) | 2 |  |
| O/N=C(\Nc1cccc(Cl)c1)c1ccc(Cl)c(C(F)(F)F)c1 |  | 3 | 25 µg/mL (≈ 71.6 µM) | 25 µg/mL (≈ 71.6 µM) | 2.3 µg/mL (≈ 6.59 µM) | 1 |  |
| O/N=C(\Nc1ccccc1)c1cccc(C(F)(F)F)c1 |  | 3 | 100 µg/mL (≈ 357 µM) | 100 µg/mL (≈ 357 µM) | 4.2 µg/mL (≈ 15 µM) | 1 |  |
| CCOC(=O)c1c(NC(=O)Nc2ccccc2)sc2c1CCCCCC2 | inactive |  | > 100 µg/mL | 6.25 µg/mL (≈ 16.8 µM) | 0.5 µg/mL (≈ 1.34 µM) | >18 |  |
| CC(=O)Nc1c2sscc-2[nH]c1=O [HOLOMYCIN] | inactive |  | 50 µg/mL (≈ 233 µM) | 12.5 µg/mL (≈ 58.3 µM) | > 100 µg/mL | 4 |  |
| CO[C@H]1/C=C/O[C@@]2(C)Oc3c(C)c(O)c4c(O)c(c(/C=N/N5CCN(C)CC5)c(O)c4c3C2=O)NC(=O)/C(C)=C\C=C\[C@H](C)[C@H](O)[C@@H](C)[C@@H](O)[C@@H](C)[C@H](OC(C)=O)[C@@H]1C [RIFAMPIN] | inactive |  | 0.006 µg/mL (≈ 0.00729 µM) | 0.006 µg/mL (≈ 0.00729 µM) | 0.04 µg/mL (≈ 0.0486 µM) | 1 |  |
| CO[C@H]1/C=C/O[C@@]2(C)Oc3c(C)c(O)c4c(O)c(c(/C=N/N5CCN(C6CCCC6)CC5)c(O)c4c3C2=O)NC(=O)/C(C)=C\C=C\[C@H](C)[C@H](O)[C@@H](C)[C@@H](O)[C@@H](C)[C@H](OC(C)=O)[C@@H]1C [RIFAPENTINE] | inactive |  | 0.025 µg/mL (≈ 0.0285 µM) | 0.012 µg/mL (≈ 0.0137 µM) | 0.08 µg/mL (≈ 0.0912 µM) | 2 | 1.5 |
| CO[C@H]1/C=C/O[C@@]2(C)Oc3c(C)c(O)c4c(O)c(c5c(nc6cc(C)ccn65)c4c3C2=O)NC(=O)/C(C)=C\C=C\[C@H](C)[C@H](O)[C@@H](C)[C@@H](O)[C@@H](C)[C@H](OC(C)=O)[C@@H]1C [RIFAXIMIN] | inactive |  | 0.025 µg/mL (≈ 0.0318 µM) | 0.012 µg/mL (≈ 0.0153 µM) | 0.07 µg/mL (≈ 0.0891 µM) | 2 | 1.5 |
| CNC(=O)[C@@H](C)[C@H]1C(=O)/C(=C(O)/C=C/C(C)=C/[C@@H](C)[C@H]2O[C@@]3(C)O[C@H](C=C[C@@]34CO4)[C@@H]2C)C(=O)N1[C@@H]1CC[C@H](O)[C@H](C)O1 [STREPTOLYDIGIN] | inactive |  | 100 µg/mL (≈ 166 µM) | 50 µg/mL (≈ 83.2 µM) | 2.3 µg/mL (≈ 3.83 µM) | 2 |  |
| CC(=O)Nc1c2sscc-2n(C)c1=O [THIOLUTIN] | inactive |  | 12.5 µg/mL (≈ 54.8 µM) | 6.25 µg/mL (≈ 27.4 µM) | > 100 µg/mL | 2 |  |
